Assay results as given in ChEMBL document CHEMBL1144275, “Studies on the structure-activity relationship of 2',6'-dimethyl-l-tyrosine (Dmt) derivatives: bioactivity profile of H-Dmt-NH-CH(3)” (Bioorg Med Chem Lett, 2005).
Non-standard residues stand in square brackets, D forms with d. Residues, ends and D or L forms follow the SMILES beside them. Dmt = Cc1cc(O)cc(C)c1C[C@H](N)C(=O)O; Tic = O=C(O)[C@@H]1Cc2ccccc2CN1

Legend:
[1] = Binding affinity for rat brain opioid receptor delta 1
Method in brief: (§1)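 Ki values given as the mean ± SE of four to seven experiments; selectivity expressed as Kiδ/Kiμ.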

[2] = organism: Rattus norvegicus; assay: Ratio of binding affinities for opioid receptors delta 1 and mu 1; method in brief: as §1
[3] = Binding affinity for rat brain opioid receptor mu 1; method in brief: as §1
[4] = organism: Mus musculus; assay: Percent antagonism was evaluated relative to morphine in mice using naloxone; type: functional
[5] = test system: Mus musculus; assay: Analgesia was determined by hotplate (HP) test relative to morphine in mice after antinociception of intracerebroventricularly (icv) administration; type: functional
[6] = organism: Mus musculus; assay: Minimum effective dose showing antinociception activity in mice; type: functional
Method in brief: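 Minimum effective dose (nmol) for antinociception in mice after intracerebroventricular administration, measured by tail-flick and hot-plate tests.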

[7] = test system: Mus musculus; assay: Analgesia was determined by tail-flick (TF) test relative to morphine in mice after antinociception of intracerebroventricularly (icv) administration;Range 0.48-0.55; type: functional
[8] = test system: Mus musculus; assay: Analgesia was determined by hotplate (HP) test relative to morphine in mice after antinociception of intracerebroventricularly (icv) administration;Range-0.64?0.85; type: functional
[9] = test system: Mus musculus; assay: Analgesia was determined by tail-flick (TF) test relative to morphine in mice after antinociception of intracerebroventricularly (icv) administration;Range 1.3-1.7; type: functional

CCNC(=O)[C@@H](N)Cc1c(C)cc(O)cc1C
Ki [1]: 649 nM
Ratio [2]: 41.6
Ki [3]: 15.6 nM

Cc1cc(O)cc(C)c1C[C@H](N)C(=O)NCCO
Ki [1]: 455 nM
Ratio [2]: 28.1
Ki [3]: 16.2 nM

Cc1cc(O)cc(C)c1C[C@H](N)C(=O)N1Cc2ccccc2C[C@H]1C(=O)O (H-[Dmt]-[Tic]-OH)
Ratio [2]: 6.6e-07
Ki [3]: 3220 nM

Cc1cc(O)cc(C)c1C[C@H](N)C(=O)Nc1ccccc1
Ki [1]: 120 nM
Ratio [2]: 0.069
Ki [3]: 1730 nM

Cc1cc(O)cc(C)c1C[C@H](N)C(N)=O
Ki [1]: 1470 nM
Ratio [2]: 13
Antagonism [4]: 100%
Activity [5]: 0.26%
MED [6]: 200 nM
Activity [7]: 0.55%

Cc1cc(O)cc(C)c1C[C@H](N)C(=O)NC12CC3CC(CC(C3)C1)C2
Ki [1]: 208 nM
Ratio [2]: 0.27
Ki [3]: 767 nM

Cc1cc(O)cc(C)c1C[C@H](N)C(=O)NCCC(=O)O
Ki [1]: 328 nM
Ratio [2]: 1
Ki [3]: 329 nM

Cc1cc(O)cc(C)c1C[C@H](N)C(=O)NC1C2CC3CC(C2)CC1C3 (some centres undefined)
Ki [1]: 175 nM
Ratio [2]: 0.23
Ki [3]: 746 nM

Cc1cc(O)cc(C)c1C[C@H](N)C(=O)Nc1cccc2ccccc12
Ki [1]: 52.8 nM
Ratio [2]: 0.054
Ki [3]: 966 nM

CCCNC(=O)[C@@H](N)Cc1c(C)cc(O)cc1C
Ki [1]: 166 nM
Ratio [2]: 9.82
Ki [3]: 16.9 nM

Cc1cc(O)cc(C)c1C[C@H](N)C(=O)NC(C)(C)C
Ki [1]: 531 nM
Ratio [2]: 14.8
Ki [3]: 36 nM

Cc1cc(O)cc(C)c1C[C@H](N)C(=O)NC(C)C
Ki [1]: 492 nM
Ratio [2]: 22
Ki [3]: 22.4 nM

Cc1cc(O)cc(C)c1C[C@H](N)C(=O)NO
Ki [1]: 9490 nM
Ratio [2]: 5.58

CONC(=O)[C@@H](N)Cc1c(C)cc(O)cc1C
Ki [1]: 4580 nM
Ratio [2]: 26.3
Ki [3]: 174 nM

Cc1cc(O)cc(C)c1C[C@H](N)C(=O)O
Ki [1]: 46500 nM
Ratio [2]: 1.55

CNC(=O)[C@@H](N)Cc1c(C)cc(O)cc1C
Ki [1]: 460 nM
Ratio [2]: 61.7
Activity [8]: 0.85%
Antagonism [4]: 73%
Ki [3]: 7.45 nM
MED [6]: 30 nM
Activity [9]: 1.7%

Cc1cc(O)cc(C)c1C[C@H](N)C(=O)NCCN
Ki [1]: 3650 nM
Ratio [2]: 338
Ki [3]: 10.8 nM

Cc1cc(O)cc(C)c1C[C@H](N)C(=O)NCN
Ki [1]: 2410 nM
Ratio [2]: 13.4
Ki [3]: 180 nM

Cc1cc(O)cc(C)c1C[C@H](N)C(=O)NCC(=O)O
Ki [1]: 1150 nM
Ratio [2]: 0.43
Ki [3]: 2700 nM

Cc1cc(O)cc(C)c1C[C@H](N)C(=O)NC1CCCCC1
Ki [1]: 197 nM
Ratio [2]: 1.71
Ki [3]: 115 nM
